This note sets out measurements from ChEMBL document CHEMBL1152300, “Ligand specificity of constitutive androstane receptor as probed by induced-fit docking and mutagenesis” (J Med Chem, 2008).

The structures appear in SMILES notation.

Type in all cases: cell-based
For data set [1], the target named is T1, mouse CAR (NR1I3), wild type (Mus musculus, UniProt O35627).
T1 sequence (O35627 whole entry): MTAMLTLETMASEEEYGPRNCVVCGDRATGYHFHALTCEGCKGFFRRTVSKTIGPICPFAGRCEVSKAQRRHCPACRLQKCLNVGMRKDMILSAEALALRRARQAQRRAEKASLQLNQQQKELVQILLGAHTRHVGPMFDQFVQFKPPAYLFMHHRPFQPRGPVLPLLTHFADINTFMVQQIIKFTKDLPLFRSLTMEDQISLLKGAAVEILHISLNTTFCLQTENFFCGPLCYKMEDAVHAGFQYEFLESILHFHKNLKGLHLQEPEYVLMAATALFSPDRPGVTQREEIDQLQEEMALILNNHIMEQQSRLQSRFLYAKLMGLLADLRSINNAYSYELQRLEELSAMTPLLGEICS
The data set can be described thus: Decrease in wild type mouse CAR activation expressed in HEK293 cells at 10 uM by mammalian one-hybrid transactivation assay. Conditions: HEK293 cells expressing wild type mouse CAR, read-out: Activity. In a few lines:
(§1)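 GAL4 DBD fused to mouse CAR LBD (residues 118-358), wild type or point mutant, cotransfected with UASx4-tk-luc reporter and pCMVβ into HEK293 cells. Cells cultured with DMSO (0.1% v/v) or compound (final 1, 2 or 10 µM). Lysed 24 h post-transfection. Luciferase normalized to β-galactosidase, expressed relative to empty GAL4 vector (=1.0). Mean ± SD, three independent experiments.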

Data set [2] concerns the target T2, Nuclear receptor subfamily 1 group I member 3 (Mus musculus, UniProt O35627, F171A). Nature of the data set: Decrease in nuclear co-repressor receptor binding to mouse CAR F171A mutant […] at 10 uM by yeast two-hybrid assay. Conditions: read-out: Activity. The essentials: (§2)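 Yeast expressing wild-type or mutant mouse CAR LBD plus NCoR, selected on SD plates lacking leucine and tryptophan. Pooled colonies treated with DMSO or compound for 3.5 h. β-Galactosidase activity normalized to cell density. Reference is 10 µM androstenol (=100). Mean ± SD of two independent determinations, each in triplicate.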

The target in data set [3] is T3, Nuclear receptor subfamily 1 group I member 3 (Mus musculus, UniProt O35627, N175A). The data set can be described thus: Decrease in nuclear co-repressor receptor binding to mouse CAR N175A mutant […] at 2 uM by yeast two-hybrid assay. The settings on record: read-out: Activity. In a few lines:
(§3)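 Yeast two-hybrid: yeast expressing wild-type or mutant mouse CAR LBD plus SRC-1 or NCoR, selected on SD medium lacking Leu and Trp. Pooled colonies treated with DMSO or test chemical for 3.5 h. β-Galactosidase normalized to cell density. SRC-1 reference: wild-type + DMSO = 100. NCoR reference: 10 µM androstenol = 100. Mean ± SD, two independent determinations, each in triplicate.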

The target in data set [4] is T4, Nuclear receptor subfamily 1 group I member 3 (Mus musculus, UniProt O35627, L253F). The data set can be described thus: Decrease in nuclear co-repressor receptor binding to mouse CAR L253F mutant […] at 2 uM by yeast two-hybrid assay. The settings on record: read-out: Activity. In a few lines:
as §3

Data set [5] addresses T5, Nuclear receptor subfamily 1 group I member 3 (Mus musculus, UniProt O35627, I252L). Nature of the data set: Activation of mouse CAR I252L mutant expressed in HEK293 cells at 2 uM by mammalian one-hybrid assay. Conditions: hek293, 2 µM. In a few lines:
(§4)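 GAL4-DBD fused to mouse CAR LBD (residues 118-358), wild-type or point mutant, cotransfected with UASx4-tk-luc reporter and pCMVβ into HEK293 cells. Cells were exposed to final 1 µM, 2 µM or 10 µM test chemical, or 0.1% v/v DMSO, for 24 h after transfection. Luciferase was normalized to β-galactosidase and set against empty GAL4 vector (=1.0). Mean ± standard deviation, three independent experiments.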

The target in data set [6] is T3, Nuclear receptor subfamily 1 group I member 3. The data set can be described thus: Enhancement of steroid receptor co-activator 1 binding to mouse CAR N175A mutant […] at 2 uM by yeast two-hybrid assay. The essentials:
as §3

In data set [7] the target is Nuclear receptor subfamily 1 group I member 3 (Mus musculus, UniProt O35627, Y336A). Nature of the data set: Decrease in steroid receptor coactivator 1 binding to mouse CAR Y336A mutant […] at 2 uM by yeast two-hybrid assay. Conditions: read-out: Activity. The essentials: as §3
Nuclear receptor subfamily 1 group I member 3 (Mus musculus, UniProt O35627, Y336A), sequence (O35627 whole entry Y336A): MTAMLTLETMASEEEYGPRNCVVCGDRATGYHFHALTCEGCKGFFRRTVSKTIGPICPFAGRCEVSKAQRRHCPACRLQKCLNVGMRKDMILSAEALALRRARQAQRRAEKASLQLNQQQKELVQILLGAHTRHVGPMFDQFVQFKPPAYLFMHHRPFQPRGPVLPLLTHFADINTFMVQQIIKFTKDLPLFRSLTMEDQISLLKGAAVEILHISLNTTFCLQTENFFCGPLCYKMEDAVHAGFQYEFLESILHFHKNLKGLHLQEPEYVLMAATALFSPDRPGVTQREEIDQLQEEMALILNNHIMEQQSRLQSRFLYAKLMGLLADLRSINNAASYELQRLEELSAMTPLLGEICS
Data set [8] deals with T2, Nuclear receptor subfamily 1 group I member 3. The data set can be described thus: Activation of mouse CAR F171A mutant expressed in HEK293 cells at 2 uM by mammalian one-hybrid assay. The settings on record: hek293, 2 µM. In a few lines:
as §4

For data set [9], the target named is Nuclear receptor subfamily 1 group I member 3 (Mus musculus, UniProt O35627, T350M). Nature of the data set: Decrease in steroid receptor coactivator 1 binding to mouse CAR T350M mutant […] at 1 uM by yeast two-hybrid assay. The settings on record: read-out: Activity. The essentials: (§5)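 Yeast expressing wild-type or mutant mouse CAR LBD plus SRC-1, selected on SD plates lacking leucine and tryptophan. Pooled colonies treated with DMSO or compound for 3.5 h. β-Galactosidase activity normalized to cell density. Reference is wild-type CAR + SRC-1 with DMSO (=100). Mean ± SD of two independent determinations, each in triplicate.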
Nuclear receptor subfamily 1 group I member 3 (Mus musculus, UniProt O35627, T350M), sequence (O35627 whole entry T350M, the tested form may be a part): as the sequence (O35627 whole entry Y336A) above, with A336Y, T350M counted along it

Data set [10] concerns the target T4, Nuclear receptor subfamily 1 group I member 3. The data set can be described thus: Effect on nuclear co-repressor receptor binding to mouse CAR L253F mutant […] at 1 uM by yeast two-hybrid assay. Conditions: read-out: Activity. The essentials: as §2
For data set [11], the target named is Nuclear receptor subfamily 1 group I member 3 (Mus musculus, UniProt O35627, L212A). Nature of the data set: Effect on nuclear co-repressor receptor binding to mouse CAR L212A mutant […] at 1 uM by yeast two-hybrid assay. The settings on record: read-out: Activity. In a few lines:
as §2

Data set [12] deals with T4, Nuclear receptor subfamily 1 group I member 3. The data set can be described thus: Effect on steroid receptor coactivator 1 binding to mouse CAR L253F mutant […] at 1 uM by yeast two-hybrid assay. Conditions: read-out: Activity. The essentials:
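Yeast two-hybrid assay. Yeast co-expressing wild-type or mutant mouse CAR LBD and the SRC-1 partner were selected on SD plates lacking leucine and tryptophan. Random colonies were pooled and amplified, then treated with DMSO or test chemical for 3.5 h. β-galactosidase activity was normalized to cell density and set relative to wild-type mCAR + SRC-1 with DMSO (=100). Mean ± standard deviation of two determinations, each in triplicate.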

For data set [13], the target named is T3, Nuclear receptor subfamily 1 group I member 3. Nature of the data set: Decrease in mouse CAR N175A mutant activation expressed in HEK293 cells at 1 uM by mammalian one-hybrid assay. Conditions: read-out: Activity. The essentials:
as §1

The target in data set [14] is T6, Nuclear receptor subfamily 1 group I member 3 (Mus musculus, UniProt O35627, H213A). The data set can be described thus: Activation of mouse CAR H213A mutant expressed in HEK293 cells at 1 uM by mammalian one-hybrid assay. Conditions: hek293, 1 µM. In a few lines:
as §1

The target of data set [15] is T6, Nuclear receptor subfamily 1 group I member 3. Nature of the data set: Effect on steroid receptor co-activator 1 binding to mouse CAR H213A mutant […] at 1 uM by yeast two-hybrid assay. Conditions: read-out: Activity. The essentials: as §5
In data set [16] the target is Nuclear receptor subfamily 1 group I member 3 (Mus musculus, UniProt O35627, L353A). The data set can be described thus: Decrease in steroid receptor coactivator 1 binding to mouse CAR L353A mutant […] at 1 uM by yeast two-hybrid assay. The settings on record: read-out: Activity. The essentials: as §5
Nuclear receptor subfamily 1 group I member 3 (Mus musculus, UniProt O35627, L353A), sequence (O35627 whole entry L353A): as the sequence (O35627 whole entry Y336A) above, with A336Y, L353A counted along it
Data set [17] concerns the target T5, Nuclear receptor subfamily 1 group I member 3. The data set can be described thus: Effect on nuclear co-repressor receptor binding to mouse CAR I252L mutant […] at 1 uM by yeast two-hybrid assay. The settings on record: read-out: Activity. In a few lines:
as §2

Data set [18] deals with Nuclear receptor subfamily 1 group I member 3 (Mus musculus, UniProt O35627, F171L). The data set can be described thus: Effect on nuclear co-repressor receptor binding to mouse CAR F171L mutant […] at 1 uM by yeast two-hybrid assay. The settings on record: read-out: Activity. The essentials:
as §2

T3 sequence (O35627 whole entry N175A, the tested form may be a part): as the sequence (O35627 whole entry Y336A) above, with N175A, A336Y counted along it
T4 sequence (O35627 whole entry L253F): as the sequence (O35627 whole entry Y336A) above, with L253F, A336Y counted along it
T2 sequence (O35627 whole entry F171A, the tested form may be a part): as the sequence (O35627 whole entry Y336A) above, with F171A, A336Y counted along it
T5 sequence (O35627 whole entry I252L, the tested form may be a part): as the sequence (O35627 whole entry Y336A) above, with I252L, A336Y counted along it
T6 sequence (O35627 whole entry H213A): as the sequence (O35627 whole entry Y336A) above, with H213A, A336Y counted along it
Nuclear receptor subfamily 1 group I member 3 (Mus musculus, UniProt O35627, L212A), sequence (O35627 whole entry L212A): as the sequence (O35627 whole entry Y336A) above, with L212A, A336Y counted along it
Nuclear receptor subfamily 1 group I member 3 (Mus musculus, UniProt O35627, F171L), sequence (O35627 whole entry F171L): as the sequence (O35627 whole entry Y336A) above, with F171L, A336Y counted along it

Take `C[C@]12CC[C@@H](O)C[C@@H]1CC[C@@H]1[C@@H]2CC[C@]2(C)C=CC[C@@H]12` [ANDROSTENOL]: the figures for the inhibition at 10 µM in data set [1] and in [2] were greater than 60% and no less than 50%, respectively.

Consider `Clc1ccccc1C(c1ccccc1)(c1ccccc1)n1ccnc1` [CLOTRIMAZOLE], for which the inhibition at 2 µM is less than 50% in data set [3], no less than 50% in [4] and no less than 50% in data set [7]. Also, the Activity is reported as 50% in data set [5], “>= 50%” in [6] and greater than 100% in data set [8].

As for `Clc1cnc(Oc2ccc(Oc3ncc(Cl)cc3Cl)cc2)c(Cl)c1`, the results for the inhibition at 1 µM in [9], in data set [13] and in [16] were no less than 50%, less than 50% and no less than 50%, respectively. In addition, the activity at 1 µM in data set [10], in [11], in data set [12], in [15], in data set [17] and in [18] was less than 50% each time. The Activity in data set [14] was 50%.
